Bioassay records: PubChem BioAssay, Johns Hopkins Ion Channel Center
MrgX1 allo act = human MrgX1 positive allosteric modulation, primary screen; Q96LB2; MrgX1-HEK293, Fluo-4 calcium flux, FDSS; hits give high values; B-score at 10 µM; actives 0.63% (n = 310,000);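 active = plate-corrected calcium response at least 3 library SD above typical, normal starting fluorescence, not activating the receptor alone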;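 note: compound read alongside a low EC10 to EC30 dose of BAM8-22 agonist; peak minus trough fluorescence over baseline measured at the second addition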
Target sequence (Q96LB2 whole entry, looked up): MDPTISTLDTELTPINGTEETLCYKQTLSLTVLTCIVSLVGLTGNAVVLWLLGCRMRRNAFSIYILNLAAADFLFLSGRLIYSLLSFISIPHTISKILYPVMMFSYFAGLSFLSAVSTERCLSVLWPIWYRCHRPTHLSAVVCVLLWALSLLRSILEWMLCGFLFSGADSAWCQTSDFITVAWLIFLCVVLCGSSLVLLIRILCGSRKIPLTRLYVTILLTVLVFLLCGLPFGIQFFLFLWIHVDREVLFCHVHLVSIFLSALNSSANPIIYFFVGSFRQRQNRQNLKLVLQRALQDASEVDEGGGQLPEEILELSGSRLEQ
MrgX1 antagonist = blocks BAM8-22 activation of human MrgX1 receptor; MRGX1-HEK293 calcium flux, Fluo-4, BAM8-22 antagonism; hits give low values; B-score at 10 µM; actives 1.3% (n = 310,000); AID 588676;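 active = calcium-response B-score plate-corrected more than 3 library SD below zero, starting fluorescence within 5 deviations, no agonist response on first addition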;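 note: peak minus trough fluorescence over baseline after final BAM8-22 challenge near maximal dose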
MrgX1 ag = human MrgX1 receptor agonism, primary screen; Q96LB2; MrgX1-HEK293 cells, Fluo-4 calcium fluorescence, agonist mode; hits give high values; B-score at 10 µM; actives 0.44% (n = 310,000); AID 588627;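 active = calcium response B-score plate-corrected fluorescence ratio at least 3 library SD, with starting fluorescence B-score inside 5 SD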
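Assay system: MrgX1-expressing HEK293 cells / Amount: fifteen thousand cells per well / Doses: test compound in the initial addition of three / Timing: cells plated overnight, dye loaded 0.5 h 37 °C, 0.5 h room temperature / Technique: kinetic calcium dye fluorescence, Fluo-4 NW / Control set: positive and negative controls per plate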
RGS4 block = inhibitors of human RGS4; P49798; HEK293 M3R/RGS4 inducible, Fluo-4 calcium flux; hits give high values; triggered by carbachol at its EC20; B-score at 10 µM; actives 0.45% (n = 310,000);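 active = B-score, a plate-corrected calcium signal, over three deviations above library mean, with baseline fluorescence within five deviations of library mean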;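 note: RGS4 expression induced by doxycycline in cells with stable M3 receptor; B-score is computed from the integrated fluorescence ratio over baseline after carbachol; higher B-score means a larger calcium signal and so more RGS4 inhibition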
Target sequence (P49798 whole entry, looked up): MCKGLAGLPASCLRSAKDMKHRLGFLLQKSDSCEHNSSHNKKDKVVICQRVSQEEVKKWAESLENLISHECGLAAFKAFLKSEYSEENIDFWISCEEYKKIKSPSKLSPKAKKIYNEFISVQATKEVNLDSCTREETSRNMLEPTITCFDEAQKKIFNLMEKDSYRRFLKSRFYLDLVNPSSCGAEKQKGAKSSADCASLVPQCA
RGS4 act = RGS4 potentiation or activation. HEK293 M3R/inducible RGS4, carbachol calcium flux Fluo4; hits give low values. B-score at 10 µM. actives 0.92% (n = 310,000). AID 463111;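 active = B-score of the integrated calcium signal more than 4 SD below the library mean, with starting fluorescence not abnormally high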;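 note: negative B-score means reduced calcium response which marks RGS4 activation or potentiation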
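Test system: HEK293 cells with stable M3R and inducible RGS4; also added: carbachol at ECmax as muscarinic agonist stimulus; schedule: dye loading 30 min 37 °C, buffer rest 30 min RT; technique: kinetic calcium fluorescence imaging with Fluo4-AM dye, 2 µM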
MrgX1 ant reconf = human MrgX1 receptor antagonism, re-confirmation screen | shares compounds with MrgX1 antagonist | MrgX1-HEK293, BAM8-22 calcium flux, Fluo-4; hits give low values | remaining BAM8-22 calcium response % of control (hits give low values), % at 10 µM | actives 19% (n = 2,300) | AID 602420;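 active = remaining agonist calcium response no higher than 100% minus 3 SD of agonist-only control wells, with starting fluorescence near control levels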;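 note: agonist BAM8-22 given at a near maximal EC90 to ECmax level; peak minus minimum fluorescence divided by baseline after agonist addition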
HEK293 Ca flux = counter-screen for MrgX1 antagonists: effect in parental HEK293 cells | actives 2% (n = 4,000) | AID 624111 | shares compounds with MrgX1 antagonist | fluorescence ratio F(max-min)/F0 at 10 µM | Fluo-4 calcium fluorescence, FDSS;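 active = duplicate-averaged calcium fluorescence ratio at least three times the standard deviation of buffer wells, a nonspecific response in parental cells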
HEK293 Ca counter = activity in parental HEK293 cells without MrgX1; parental HEK293 calcium flux, Fluo-4 fluorescence ratio; hits give high values; shares compounds with MrgX1 antagonist; fluorescence ratio F(max-min)/F0 at 10 µM; actives 0.4% (n = 4,000);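 active = calcium fluorescence ratio, averaged over duplicates, at least 3 SD of the buffer-well ratio, meaning a nonspecific response in receptor-free cells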;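 note: untransfected parental HEK293 lacking MrgX1 used as counterscreen for MrgX1 allosteric activators; fluorescence change taken during the second addition on a kinetic imager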
HEK293 Ca cntr2 = MrgX1 activator counter-screen hit in parental HEK293 cells; shares compounds with MrgX1 antagonist; AID 624115; fluorescence ratio F(max-min)/F0 at 10 µM; Fluo-4 calcium fluorescence (FDSS); hits give high values; actives 8.7% (n = 4,000);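 active = calcium fluorescence ratio at least three times the spread of buffer wells, meaning a non-specific response in parental cells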
* marks the source's active call; other numbers are inactive results; i = inactive; / = no result shown; ! = a repeat was not active. This is a sample that favours compounds with a hit; in the whole collection about 3.5% have one here.

SMILES | MrgX1 allo act | MrgX1 antagonist | MrgX1 ag | RGS4 block | RGS4 act | MrgX1 ant reconf | HEK293 Ca flux | HEK293 Ca counter | HEK293 Ca cntr2
CCn1c(SCC(=O)c2ccc3c(c2)OCCO3)nnc1C(C)C | i | -4.7* | i | / | / | i | i | i | i
CC(=O)OCC1OC(Nc2cccc(C)c2)C(OC(C)=O)C(OC(C)=O)C1OC(C)=O (configuration not stated) | i | i | i | i | i | / | / | / | /
O=C(O)Cc1sc(NC2CCCCC2)nc1-c1ccc(Cl)cc1 | i | -9.6* | i | i | i | 82%* | i | i | i
COc1ccc2cc(S(=O)(=O)N3CCCC3)ccc2c1 | i | i | i | i | i | / | / | / | /
COc1cccc(NC(=O)C2CCCN2C(=O)Nc2ccccc2)c1 (configuration not stated) | i | i | i | i | i | / | / | / | /
Cc1c(C(=O)N2CCCCC2)c(S(=O)(=O)NCCc2ccc(Cl)cc2)c(C)n1C | i | i | i | i | i | / | / | / | /
Cc1ccc2[nH]c3c(c2c1)CCc1cn[nH]c1-3 | i | -4.9* | i | i | i | i | i | i | i
COc1cccc(NC(=O)CSC2=NN3CCCC(=O)N=C3S2)c1 | i | i | i | i | i | / | / | / | /
O=C(NC(=S)Nc1ccccc1N1CCCC1)c1cccs1 | i | i | i | i | i | / | / | / | /
CCS(=O)(=O)N1CCC(C(=O)NCc2ccc(OC)cc2)CC1 | i | -6.3* | i | i | i | i | i | i | i
Cc1ccccc1OCC(=O)NCCCNC(=O)c1ccncc1 | i | i | i | i | i | / | / | / | /
COc1ccc(/C=C2\Oc3cc(OCC(=O)N4CCC[C@H]4C(=O)O)ccc3C2=O)c(OC)c1 | i | i | i | i | i | / | / | / | /
Nn1c(SCC(=O)N2CCOCC2)nnc1-c1ccccc1Cl | i | -6.2* | i | i | i | 74%* | i | i | i
CC(=O)Nc1c(-c2cc(=O)oc3cc(C)ccc23)oc2ccccc12 | / | / | / | i | i | / | / | / | /
CCc1ccc(C(=O)COC(=O)CNC(=O)c2cccs2)cc1 | i | -6.2* | i | i | i | i | i | i | i
COc1ccc(N2C(=O)CCC(C(=O)N3CCOCC3)C2c2ccc(F)cc2)cc1 (configuration not stated) | i | -4.8* | i | i | i | i | i | i | i
O=C(NC(=S)Nc1ccccc1N1CCOCC1)c1cccs1 | i | -4.7* | i | i | i | i | i | i | i
COc1ccc(-c2ccc(NS(=O)(=O)c3cc([N+](=O)[O-])c(C)c([N+](=O)[O-])c3)cc2)nn1 | i | i | i | i | i | / | / | / | /
O=C(O)c1ccc2c(c1)C(=O)N(c1ccc(Nc3ccccc3)cc1)C2=O | i | i | i | i | i | / | / | / | /
C=CCn1c(Cc2cccs2)nnc1SCC(=O)NC1CC1 | i | -8.8* | i | i | i | i | i | i | i
CC(C)(Oc1ccc(Cl)cc1)C(=O)OCC(=O)N1CCCC1 | i | -13* | i | i | i | i | i | i | i
CCC(C(=O)Nc1cccnc1)n1c(=O)[nH]c2ccccc2c1=O (configuration not stated) | i | i | i | i | i | / | / | / | /
COCC(=O)n1nc(-c2ccc(Cl)cc2)nc1NCc1ccc(F)cc1 | i | -4.9* | i | i | i | 81%* | i | i | i
COc1ccc(NC(=O)CSc2nnc(CN3CCOCC3)n2C)cc1Cl | i | -7.1* | i | i | i | i | i | i | i
C=CCC1C=C(C)CC(CC=C)N1 (configuration not stated) | i | i | i | i | i | / | / | / | /
SMILES | MrgX1 allo act | MrgX1 antagonist | MrgX1 ag | RGS4 block | RGS4 act | MrgX1 ant reconf | HEK293 Ca flux | HEK293 Ca counter | HEK293 Ca cntr2
CC(C)CNC(=O)c1ccccc1N(Cc1ccccc1)S(C)(=O)=O | i | i | i | i | i | / | / | / | /
COc1ccc(NC(=O)NCc2cccnc2)cc1 | i | -7.6* | i | i | i | i | i | i | i
COC(OC)c1ccc(C#N)c(=O)[nH]1 | i | -6.2* | i | i | i | 83%* | i | i | i
CN(/N=C/c1cc([N+](=O)[O-])ccc1O)c1ccccc1 | i | i | i | i | i | / | / | / | /
CCOC(=O)c1ccccc1NC(=O)N[C@@H](C)C(=O)OC | i | -4.6* | i | i | i | i | i | i | i
COC(=O)c1ccc(NC(=S)NCCc2cccc(C)c2)cc1 | i | i | i | i | i | / | / | / | /
COC(=O)c1ccc(C(=O)OC)c(NC(=O)COC(=O)c2ccccc2OC)c1 | i | -6.7* | i | i | i | 84%* | i | i | i
COc1ccccc1NC(=O)N1CCCC1C(=O)NCc1ccccc1 (configuration not stated) | i | -5.7* | i | i | i | i | i | i | i
O=C(COC(=O)c1cccnc1Nc1ccccc1F)NCCN1C(=O)CSC1=O | i | -12* | i | i | i | i | i | i | i
CCOC(=O)N1CCN(C(=O)C2CCN(Cc3nc(-c4ccccc4C)oc3C)CC2)CC1 | i | -4.8* | i | i | i | i | i | i | i
CCn1c(SCC(=O)NC2CCCCC2)nnc1C(C)NC(=O)c1ccccc1F (configuration not stated) | i | i | i | i | i | / | / | / | /
CCOC(=O)c1sc2nc(NC(=O)C(C)(C)C)sc2c1C | i | -5.1* | i | i | i | 79%* | i | i | i
Nc1ncnc2nc(SCC(=O)N3CCN(c4ccccc4)CC3)[nH]c12 | i | -4.7* | i | i | i | i | i | i | i
Cc1cc(-c2nnc3n2CCCCC3)c(C)n1-c1ccccc1 | i | -4.7* | i | i | i | i | i | i | i
